From PubChem BioAssay
Calls of active or inactive are those of the source.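 The calls were made as follows, unless noted: active = visually confirmed hit in the image check and inhibition above 20%; inconclusive = visually confirmed hit but inhibition not above 20%; inactive = no visual hit in the image check.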

How the values were obtained:
[1] = inhibitors of TNFa-induced NFkB p65 translocation, primary screen, imaging, HUVEC, MLSMR starter and 10KST1 sets (AID 438;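 active = inhibition above 20% together with a positive visual image hit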;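 also: compound added about 3h40 before a 20 min TNFalpha stimulation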;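 as to inhibition: signal is the nuclear over cytoplasmic p65 intensity ratio per well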); conditions: HUVEC TNFa-induced p65 nuclear translocation; cell count: measured here: nuclei count (cytotoxicity indicator), at 2.08 µM; inhibition: at 2 µM, stronger effect = higher value, 0% TNFa-plus-vehicle, 100% no-TNFa wells
[2] = inhibitors of E-selectin induction by TNFa, primary screen, imaging, HUVEC, immunofluorescence, MLSMR starter and 10KST1 sets (AID 487); conditions: HUVEC TNFalpha-induced E-selectin immunofluorescence imaging, at 2 µM; inhibition: stronger effect = higher value; nuclei count: measured here: cell number, toxicity;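 as to inhibition: signal is fraction of cell area covered by stained E-selectin grains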;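 as to nuclei count: 100% = median nuclei count of all wells on the same plate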
[3] = DUSP6 inhibitors restoring Erk phosphorylation by chemical complementation, primary imaging in DUSP6-transfected HeLa (AID 609;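 active = compounds giving at least 50% inhibition in the cell-based MKP-3 phosphatase rescue imaging test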;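 as to inhibition: phospho-Erk level distribution per well compared with pooled transfected vehicle control wells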); conditions: HeLa MKP-3 transfected, phospho-Erk imaging KS statistic, at 10 µM, cells stimulated with TPA for 15 min
[4] = target: Dual specificity protein phosphatase 6 (Homo sapiens) (UniProt Q16828); test: as above; conditions: HeLa MKP-3 transfected, phospho-Erk imaging KS statistic; at 10 µM; stronger effect = higher value; cells stimulated with TPA for 15 min
[5] = target: Voltage-gated potassium channel subunit beta-2 (Rattus norvegicus) (UniProt P62483); test: KvBeta enzyme negative modulators, primary screen, biochemical, NADPH fluorescence (AID 622;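 active = fluorescence slope higher than the sample average by over 3 SD, cut at about -0.22 in these data, passing the limit was not always enough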;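 also: slope of raw intensity against log time taken from 70 to 1610 s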); conditions: recombinant KvBeta, 4-cyanobenzaldehyde reduction, at 10 µM, stronger effect = higher value
[6] = target: Voltage-gated potassium channel subunit beta-2 (Rattus norvegicus) (UniProt P62483); test: KvBeta positive modulators, primary screen, biochemical, NADPH fluorescence (AID 623;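 active = NADPH fluorescence slope more negative than the mean of all samples by about 3 SD, 99.7% confidence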;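 also: fluorescence intensity change per second fitted from 20 to 320 s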); conditions: Recombinant KvBeta, NADPH fluorescence decrease slope, 10 min; at 10 µM; stronger effect = lower value
[7] = target: Alpha-2C adrenergic receptor (Homo sapiens) (UniProt P18825); test: modulators of alpha2C/GIRK thallium flux, primary screen, cell-based, HEK293 alpha2C/GIRK1/2 (AID 624;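 active = fluorescence slope after compound addition differing from the mean of all screened samples at 99.7% confidence, in either direction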;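 also: slope of fluorescence ratio to pre-addition baseline per second over 15 to 24 s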); conditions: thallium flux BTC fluorescence, at 10 µM, actives lie on both sides
[8] = inhibitors of larval lipid processing in zebrafish, primary screen, whole organism, PED6 fluorescence, gall bladder and intestine (AID 686;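 active = a full or partial loss of lipid-probe fluorescence in the fish gall bladder, intestine or both, judged by eye; inactive = no fluorescence loss, or compound toxic to the fish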;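 also: larvae 5 to 7 days old with five fish per well; signal comes from phospholipase A2 cleavage of quenched PED6 carried via bile; overnight exposure to compound and PED6 before scoring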); conditions: Zebrafish larvae PED6 lipid processing, fluorescence scoring; screened at 20 µM (by protocol)
In short: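 Doses: 20 µM single dose. Test system: live zebrafish larvae aged 5-7 days, whole organism. Quantity: five larvae per well. Measured by: By-eye fluorescence microscopy. Reagent: ingested quenched lipid PED6 at 100 nM. Read-out: visual per-well fluorescence inhibition score. Times: overnight exposure of larvae to compound plus PED6.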

[9] = inhibitors of Chlamydomonas gravitaxis, primary screen, whole organism, Chlamydomonas reinhardtii, WT vs cilia-less mutant, absorbance, 96-well (AID 463189;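 active = inhibition at or above 50% relative to wild type and mutant plate controls; inactive = inhibition below 50%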;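 also: 0% = wild type cc124 cells in DMSO and 100% = ciliumless bld1 mutant cells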); conditions: OD600 absorbance, 2 days, at 10 µM, stronger effect = higher value
[10] = measured here: cell density z-score
[11] = measured here: nuclear c-Myc green intensity z-score
[12] = measured here: nuclear pErk red intensity z-score, stronger effect = higher value

Chain of Voltage-gated potassium channel subunit beta-2 (Rattus norvegicus) (P62483 whole entry, looked up): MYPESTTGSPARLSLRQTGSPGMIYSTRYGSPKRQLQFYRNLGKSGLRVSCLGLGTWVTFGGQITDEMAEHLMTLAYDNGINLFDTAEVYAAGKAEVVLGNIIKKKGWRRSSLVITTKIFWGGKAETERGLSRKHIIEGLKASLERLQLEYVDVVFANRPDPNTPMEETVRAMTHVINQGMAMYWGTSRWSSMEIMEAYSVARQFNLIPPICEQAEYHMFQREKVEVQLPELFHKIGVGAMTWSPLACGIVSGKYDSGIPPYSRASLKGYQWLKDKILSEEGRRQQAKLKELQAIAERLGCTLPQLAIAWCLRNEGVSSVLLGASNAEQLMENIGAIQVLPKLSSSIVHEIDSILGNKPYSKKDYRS
Chain of Alpha-2C adrenergic receptor (Homo sapiens) (P18825 whole entry, looked up): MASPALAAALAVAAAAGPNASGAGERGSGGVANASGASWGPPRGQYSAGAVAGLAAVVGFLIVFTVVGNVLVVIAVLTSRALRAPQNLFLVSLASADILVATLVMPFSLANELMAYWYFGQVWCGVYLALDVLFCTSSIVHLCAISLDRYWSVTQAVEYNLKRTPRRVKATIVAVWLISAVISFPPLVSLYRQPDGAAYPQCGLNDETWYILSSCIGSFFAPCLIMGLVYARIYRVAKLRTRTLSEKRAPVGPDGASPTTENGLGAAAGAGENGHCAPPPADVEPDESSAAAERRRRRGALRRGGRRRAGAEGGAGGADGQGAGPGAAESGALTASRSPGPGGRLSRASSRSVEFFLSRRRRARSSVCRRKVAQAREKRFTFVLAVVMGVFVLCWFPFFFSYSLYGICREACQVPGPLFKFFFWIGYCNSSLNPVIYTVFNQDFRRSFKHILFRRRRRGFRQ
Chain of Dual specificity protein phosphatase 6 (Homo sapiens) (Q16828 whole entry, looked up): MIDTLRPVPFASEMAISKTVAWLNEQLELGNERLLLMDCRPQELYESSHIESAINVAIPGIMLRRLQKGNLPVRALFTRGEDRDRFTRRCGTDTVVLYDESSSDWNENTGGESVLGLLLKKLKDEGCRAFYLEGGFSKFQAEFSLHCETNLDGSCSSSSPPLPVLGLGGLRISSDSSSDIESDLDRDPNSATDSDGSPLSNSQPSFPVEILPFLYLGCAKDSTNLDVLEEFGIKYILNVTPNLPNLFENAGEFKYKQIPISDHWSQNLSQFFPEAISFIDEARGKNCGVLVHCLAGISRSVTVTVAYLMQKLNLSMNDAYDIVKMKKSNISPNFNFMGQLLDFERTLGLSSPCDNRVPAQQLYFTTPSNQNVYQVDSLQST

CC(=O)Oc1ccccc1C1OCCN1C(C)=O (configuration not stated)
cell count [1]: 619 | inhibition [1]: -6.5% (inactive) | inhibition [2]: -38.8% (inactive) | nuclei count [2]: 170% | z-score [3, 10]: -0.208 | z-score [3, 11]: -0.565 | z-score [3, 12]: 1.43 | inhibition [4]: -2.69% (inactive) | fluorescence slope [5]: -0.375 (inactive) | NADPH fluorescence slope [6]: -2.3e-05 (inactive) | slope [7]: 0.00518 (inactive) | outcome [8]: inactive | inhibition [9]: -5.26% (inactive)

Cc1nnc(C)n1/N=C/c1cc(Br)cc(Br)c1O
cell count [1]: 354 | inhibition [1]: 3.7% (inactive) | inhibition [2]: -46.9% (inactive) | nuclei count [2]: 156% | z-score [3, 10]: 0.57 | z-score [3, 11]: 0.148 | z-score [3, 12]: -0.137 | inhibition [4]: 1.6e-07% (inactive) | fluorescence slope [5]: -0.368 (inactive) | NADPH fluorescence slope [6]: -0.000109 (inactive) | slope [7]: 0.00748 (inactive) | outcome [8]: inactive | inhibition [9]: 4.5% (inactive)

Nc1ncnc2nc(SCc3ccccc3)[nH]c12
cell count [1]: 352 | inhibition [1]: 2.1% (inactive) | inhibition [2]: -52.6% (inactive) | nuclei count [2]: 152% | z-score [3, 10]: -0.893 | z-score [3, 11]: 1.92 | z-score [3, 12]: 0.814 | inhibition [4]: -7.01% (inactive) | fluorescence slope [5]: -0.432 (inactive) | NADPH fluorescence slope [6]: -0.00013 (inactive) | slope [7]: 0.00504 (inactive) | outcome [8]: inactive | inhibition [9]: 8.96% (inactive)

COC(=O)c1sc(NC(C)=O)c(C(=O)OC)c1C
cell count [1]: 633 | inhibition [1]: -13.3% (inactive) | inhibition [2]: 4.8% (inactive) | nuclei count [2]: 154% | z-score [3, 10]: 1.36 | z-score [3, 11]: -0.117 | z-score [3, 12]: -1.37 | inhibition [4]: 6.04% (inactive) | fluorescence slope [5]: -0.516 (inactive) | NADPH fluorescence slope [6]: -9.3e-05 (inactive) | slope [7]: 0.00594 (inactive) | outcome [8]: inactive | inhibition [9]: -1.51% (inactive)

COc1ccc(-c2nn3c(-c4ccccn4)nnc3s2)cc1OC
cell count [1]: 638 | inhibition [1]: -8.9% (inactive) | inhibition [2]: 36.9% (inactive) | nuclei count [2]: 169% | z-score [3, 10]: 0.845 | z-score [3, 11]: -0.297 | z-score [3, 12]: -0.421 | inhibition [4]: -2.47% (inactive) | fluorescence slope [5]: -0.407 (inactive) | NADPH fluorescence slope [6]: -0.000141 (inactive) | slope [7]: 0.00665 (inactive) | outcome [8]: inactive | inhibition [9]: 22% (inactive)

Cc1ccc(OCC(=O)NCC(=O)n2nc(C)cc2C)cc1
cell count [1]: 580 | inhibition [1]: -8% (inactive) | inhibition [2]: 13.1% (inactive) | nuclei count [2]: 170% | z-score [3, 10]: -0.967 | z-score [3, 11]: -0.193 | z-score [3, 12]: 1.92 | inhibition [4]: -7.01% (inactive) | fluorescence slope [5]: -0.382 (inactive) | NADPH fluorescence slope [6]: -2.8e-05 (inactive) | slope [7]: 0.00489 (inactive) | outcome [8]: inactive | inhibition [9]: -1.21% (inactive)

O=C(C1=C(O)C(=O)N(CCCN2CCOCC2)C1c1ccccn1)c1cccs1 (configuration not stated)
cell count [1]: 506 | inhibition [1]: -11.2% (inactive) | inhibition [2]: -117% (inactive) | nuclei count [2]: 136% | z-score [3, 10]: -1.2 | z-score [3, 11]: -0.158 | z-score [3, 12]: 2.08 | inhibition [4]: -3.5% (inactive) | fluorescence slope [5]: -0.495 (inactive) | NADPH fluorescence slope [6]: -5.5e-05 (inactive) | slope [7]: 0.00674 (inactive) | outcome [8]: inactive | inhibition [9]: -6.32% (inactive)

CCN(CC)CCNc1nc2c(c(=O)[nH]c(=O)n2C)n1CCOc1ccccc1
cell count [1]: 501 | inhibition [1]: -1.2% (inactive) | inhibition [2]: -206% (inactive) | nuclei count [2]: 135% | z-score [3, 10]: 0.0299 | z-score [3, 11]: -1.12 | z-score [3, 12]: -0.109 | inhibition [4]: 12.3% (inactive) | fluorescence slope [5]: -0.534 (inactive) | NADPH fluorescence slope [6]: -4.4e-05 (inactive) | slope [7]: 0.00521 (inactive) | outcome [8]: inactive | inhibition [9]: 0.39% (inactive)

CCC1(C)Cc2c(sc3c2c(=O)n(C)c2nnc(SCc4ccc5c(c4)OCO5)n32)CO1 (configuration not stated)
cell count [1]: 497 | inhibition [1]: -11% (inactive) | inhibition [2]: 34% (inactive) | nuclei count [2]: 98.6% | z-score [3, 10]: 1.16 | z-score [3, 11]: 0.737 | z-score [3, 12]: -1.44 | inhibition [4]: 22.3% (inactive) | fluorescence slope [5]: -0.418 (inactive) | NADPH fluorescence slope [6]: 9.4e-07 (inactive) | slope [7]: 0.00552 (inactive) | outcome [8]: inactive | inhibition [9]: 46.1% (inactive)

O=c1c(-c2ccc3c(c2)OCCO3)c(C(F)(F)F)oc2cc(O)cc(O)c12
cell count [1]: 534 | inhibition [1]: -10.2% (inactive) | inhibition [2]: -138% (inactive) | nuclei count [2]: 131% | z-score [3, 10]: 1.65 | z-score [3, 11]: -1.41 | z-score [3, 12]: -0.0254 | inhibition [4]: 1.9e-07% (inactive) | fluorescence slope [5]: -0.533 (inactive) | NADPH fluorescence slope [6]: -4e-05 (inactive) | slope [7]: 0.00864 (inactive) | outcome [8]: inactive | inhibition [9]: 29.9% (inactive)

Cn1cc(C(=O)NCN2CCCCC2)c2ccccc21
cell count [1]: 637 | inhibition [1]: -1.9% (inactive) | inhibition [2]: 33.7% (inactive) | nuclei count [2]: 201% | z-score [3, 10]: 0.345 | z-score [3, 11]: -0.8 | z-score [3, 12]: -0.0314 | inhibition [4]: -5.89% (inactive) | fluorescence slope [5]: -0.45 (inactive) | NADPH fluorescence slope [6]: -0.000261 (inactive) | slope [7]: 0.00517 (inactive) | outcome [8]: inactive | inhibition [9]: -12.4% (inactive)

CCOC(=O)NC(O)C(=O)c1cccs1 (configuration not stated)
cell count [1]: 507 | inhibition [1]: -20.3% (inactive) | inhibition [2]: -205% (inactive) | nuclei count [2]: 153% | z-score [3, 10]: 1.4 | z-score [3, 11]: -0.239 | z-score [3, 12]: -0.163 | inhibition [4]: 22.3% (inactive) | fluorescence slope [5]: -0.5 (inactive) | NADPH fluorescence slope [6]: -0.000158 (inactive) | slope [7]: 0.00426 (inactive) | outcome [8]: inactive | inhibition [9]: 16.4% (inactive)

Cc1nc2c(c(=O)n1CC1CCCO1)c1nc3ccccc3nc1n2Cc1ccc2c(c1)OCO2 (configuration not stated)
cell count [1]: 281 | inhibition [1]: -7.1% (inactive) | inhibition [2]: -128% (inactive) | nuclei count [2]: 80.3% | z-score [3, 10]: 2.15 | z-score [3, 11]: -0.362 | z-score [3, 12]: -1.56 | inhibition [4]: -0.584% (inactive) | fluorescence slope [5]: -0.42 (inactive) | NADPH fluorescence slope [6]: -0.000106 (inactive) | slope [7]: 0.00645 (inactive) | outcome [8]: inactive | inhibition [9]: 9.64% (inactive)

CCOC(=O)CSc1nc(NC#N)nc(N(CC)CC)n1
cell count [1]: 650 | inhibition [1]: -7.6% (inactive) | inhibition [2]: -42.9% (inactive) | nuclei count [2]: 165% | z-score [3, 10]: -0.121 | z-score [3, 11]: -0.374 | z-score [3, 12]: -1.34 | inhibition [4]: 13.2% (inactive) | fluorescence slope [5]: -0.51 (inactive) | NADPH fluorescence slope [6]: -9.5e-05 (inactive) | slope [7]: 0.0053 (inactive) | outcome [8]: inactive | inhibition [9]: -12.7% (inactive)
